Results: ChEMBL document CHEMBL1152523, “3-Substituted phenylalanines as selective AMPA- and kainate receptor ligands” (Bioorg Med Chem, 2009)
Calls of active or inactive are those of the source. The rule behind the calls is not given here.

Tests used:
Rattus norvegicus = organism: Rattus norvegicus; assay: Displacement of [3H]kainic acid from kainate receptor in rat cortical membrane; assay type: cell membranes
Summary of the method: (§1)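 Native rat brain membranes prepared per Ransom and Stec. Competition binding with 5 nM [3H]AMPA or 5 nM [3H]KA. Three independent experiments, mean ± SEM.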

[1] = target: Glutamate receptor ionotropic, kainate 2 (Rattus norvegicus) (UniProt P42260); assay: Displacement of [3H]SYM2081 from rat recombinant iGluR6 expressed in baculovirus-infected insect Sf9 cells
Chain of Glutamate receptor ionotropic, kainate 2 (Rattus norvegicus) (P42260 whole entry): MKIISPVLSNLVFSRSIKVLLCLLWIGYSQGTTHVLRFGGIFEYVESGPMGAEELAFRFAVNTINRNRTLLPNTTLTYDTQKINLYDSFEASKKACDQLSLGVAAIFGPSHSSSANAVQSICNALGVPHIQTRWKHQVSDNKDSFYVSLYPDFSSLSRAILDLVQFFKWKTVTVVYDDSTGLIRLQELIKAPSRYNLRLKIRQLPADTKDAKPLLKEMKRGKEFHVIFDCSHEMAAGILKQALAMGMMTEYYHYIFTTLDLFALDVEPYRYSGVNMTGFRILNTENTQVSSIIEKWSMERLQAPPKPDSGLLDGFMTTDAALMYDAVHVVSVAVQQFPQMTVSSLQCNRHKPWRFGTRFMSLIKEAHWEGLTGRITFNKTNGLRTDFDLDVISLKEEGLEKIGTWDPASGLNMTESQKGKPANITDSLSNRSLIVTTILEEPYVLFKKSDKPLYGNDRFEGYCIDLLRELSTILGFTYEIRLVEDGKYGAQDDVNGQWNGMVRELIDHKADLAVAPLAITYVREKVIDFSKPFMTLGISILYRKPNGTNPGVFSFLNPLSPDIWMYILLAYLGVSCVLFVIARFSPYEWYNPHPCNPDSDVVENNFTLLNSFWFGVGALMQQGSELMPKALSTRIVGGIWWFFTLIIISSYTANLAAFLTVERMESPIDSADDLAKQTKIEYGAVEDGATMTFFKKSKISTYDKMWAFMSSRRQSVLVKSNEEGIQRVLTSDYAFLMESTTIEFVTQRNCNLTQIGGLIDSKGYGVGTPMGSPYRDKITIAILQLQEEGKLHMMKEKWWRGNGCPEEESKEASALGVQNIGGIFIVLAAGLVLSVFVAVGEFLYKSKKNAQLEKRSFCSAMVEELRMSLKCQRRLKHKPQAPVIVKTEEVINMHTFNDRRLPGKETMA
Summary of the method: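 Recombinant rat iGluR6(V,C,R) expressed in baculovirus-infected Sf9 insect cells. Competition binding against [3H]-SYM 2081 radioligand. Three independent experiments, mean ± SEM.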

[2] = target: T1, Glutamate receptor ionotropic, kainate 1 (Rattus norvegicus, UniProt P22756); assay: Displacement of [3H]SYM2081 from rat recombinant iGluR5-1b expressed in baculovirus-infected insect Sf9 cells
T1 sequence (P22756 whole entry): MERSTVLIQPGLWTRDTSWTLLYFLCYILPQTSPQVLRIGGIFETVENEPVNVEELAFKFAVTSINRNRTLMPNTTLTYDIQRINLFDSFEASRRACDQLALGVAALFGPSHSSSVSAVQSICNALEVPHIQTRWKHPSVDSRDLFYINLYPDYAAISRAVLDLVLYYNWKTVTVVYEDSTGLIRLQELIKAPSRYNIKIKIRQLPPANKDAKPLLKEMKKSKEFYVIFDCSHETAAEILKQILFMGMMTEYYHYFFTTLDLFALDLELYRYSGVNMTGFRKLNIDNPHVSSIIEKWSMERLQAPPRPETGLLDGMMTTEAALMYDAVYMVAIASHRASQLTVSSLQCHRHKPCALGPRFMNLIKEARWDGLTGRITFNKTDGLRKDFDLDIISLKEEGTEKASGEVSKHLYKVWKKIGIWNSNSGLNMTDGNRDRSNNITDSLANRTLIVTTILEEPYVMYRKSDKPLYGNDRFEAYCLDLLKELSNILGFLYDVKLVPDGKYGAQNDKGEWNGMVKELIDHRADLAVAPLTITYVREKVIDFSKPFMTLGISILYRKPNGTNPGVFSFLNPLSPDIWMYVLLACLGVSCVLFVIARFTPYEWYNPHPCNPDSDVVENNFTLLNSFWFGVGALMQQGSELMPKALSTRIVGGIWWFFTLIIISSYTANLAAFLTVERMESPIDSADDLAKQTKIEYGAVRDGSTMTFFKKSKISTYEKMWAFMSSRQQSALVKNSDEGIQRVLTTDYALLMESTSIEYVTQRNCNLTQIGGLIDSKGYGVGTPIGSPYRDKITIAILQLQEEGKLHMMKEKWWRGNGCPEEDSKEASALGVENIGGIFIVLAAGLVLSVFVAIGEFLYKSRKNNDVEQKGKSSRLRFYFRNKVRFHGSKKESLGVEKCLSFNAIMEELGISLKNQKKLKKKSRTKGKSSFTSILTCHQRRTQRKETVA
Summary of the method: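 Recombinant rat iGluR5(Q)1b expressed in Sf9 insect cells via baculoviral infection; competition binding against [3H]-SYM 2081 radioligand. Values from three independent experiments, expressed as mean ± SEM.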

[3] = target: Glutamate NMDA receptor (Rattus norvegicus) (UniProt P35439+Q00959+Q00960+Q00961+Q62645+Q8VHN2+Q9R1M7); assay: Displacement of [3H]CGP39653 from NMDA receptor in rat cortical membrane; assay type: cell membranes
Summary of the method: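 Rat brain membranes prepared per Ransom and Stec. Binding at the NMDA site measured with 2 nM [3H]CGP 39653. Three independent experiments, mean ± SEM.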

[4] = Displacement of [3H]AMPA from AMPA receptor in rat cortical membrane; assay type: cell membranes; summary of the method: as §1
Glutamate receptor 2 = Glutamate receptor 2 (Rattus norvegicus, UniProt P19491); assay: Displacement of [3H]AMPA from wild type rat GluR2 S1S2 ligand binding core
Chain of Glutamate receptor 2 (P19491 whole entry): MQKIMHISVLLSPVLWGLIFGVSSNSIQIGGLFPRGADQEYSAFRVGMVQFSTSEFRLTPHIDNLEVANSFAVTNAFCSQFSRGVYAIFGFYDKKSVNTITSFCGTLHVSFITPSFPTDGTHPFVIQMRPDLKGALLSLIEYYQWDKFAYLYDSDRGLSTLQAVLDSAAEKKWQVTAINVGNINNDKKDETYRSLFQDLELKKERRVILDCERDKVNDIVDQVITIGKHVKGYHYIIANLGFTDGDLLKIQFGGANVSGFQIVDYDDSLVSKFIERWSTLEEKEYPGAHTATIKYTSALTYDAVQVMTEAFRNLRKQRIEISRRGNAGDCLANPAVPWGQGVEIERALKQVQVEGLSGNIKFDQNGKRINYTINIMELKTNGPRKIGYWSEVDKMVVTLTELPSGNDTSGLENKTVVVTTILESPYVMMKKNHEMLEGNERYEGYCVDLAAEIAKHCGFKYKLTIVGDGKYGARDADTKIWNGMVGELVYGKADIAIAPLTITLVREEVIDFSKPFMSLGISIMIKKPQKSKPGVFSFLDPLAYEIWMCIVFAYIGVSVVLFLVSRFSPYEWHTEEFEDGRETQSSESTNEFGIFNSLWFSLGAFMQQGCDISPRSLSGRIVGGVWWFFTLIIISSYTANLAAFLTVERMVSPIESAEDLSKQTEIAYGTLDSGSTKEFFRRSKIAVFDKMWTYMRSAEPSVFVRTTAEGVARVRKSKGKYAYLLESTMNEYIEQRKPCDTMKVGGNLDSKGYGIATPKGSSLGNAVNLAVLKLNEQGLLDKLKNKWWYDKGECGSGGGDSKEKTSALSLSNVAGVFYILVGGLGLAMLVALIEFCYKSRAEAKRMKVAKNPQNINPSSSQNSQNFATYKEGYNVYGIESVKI

[5] = target: T1, Glutamate receptor ionotropic, kainate 1; assay: Displacement of [3H]S-glutamate from rat GluR5 S1S2 ligand binding core expressed in Escherichia coli (DE3)

Row | Kd (Glutamate receptor 2) | Kd [5] | SMILES | Activity (Rattus norvegicus) | Activity [1] | Ki [2] | Activity [3] | IC50 [4]
1 |  |  | NC(Cc1cccc(Cc2ccccc2C(=O)O)c1)C(=O)O (racemic) | inactive | inactive | ≥ 100 µM | inactive | > 100 µM
2 |  |  | NC(Cc1cccc(-c2ccc(C(=O)O)cc2)c1)C(=O)O (racemic) | inactive | inactive | > 100 µM | inactive | 41 µM
3 |  |  | NC(Cc1cccc(-c2cccc(CC(=O)O)c2)c1)C(=O)O (racemic) | inactive | inactive | ≥ 100 µM | inactive | > 100 µM
4 |  |  | NC(Cc1cccc(Cc2ccc(C(=O)O)cc2)c1)C(=O)O (racemic) | inactive | inactive | ≥ 100 µM | inactive | > 100 µM
5 |  |  | NC(Cc1cc(Cl)c(Cl)c(-c2ccc([N+](=O)[O-])cc2)c1)C(=O)O (racemic) | inactive | inactive | > 100 µM | inactive | > 100 µM
6 |  |  | NC(Cc1cc(Cl)c(Cl)c(-c2cccc(C(=O)O)c2)c1)C(=O)O (racemic) | inactive | inactive | 2.8 µM | inactive | > 100 µM
7 |  |  | NC(Cc1cc(Cl)c(Cl)c(-c2ccccc2C(=O)O)c1)C(=O)O (racemic) | inactive | inactive | > 100 µM | inactive | > 100 µM
8 | 146 µM | 3.94 µM | N[C@@H](Cn1ccc(=O)n(Cc2ccccc2C(=O)O)c1=O)C(=O)O | inactive | inactive |  | inactive | 
9 |  |  | NC(Cc1cc(Cl)c(Cl)c(-c2ccccc2-c2nnn[nH]2)c1)C(=O)O (racemic) | inactive | inactive | > 100 µM | inactive | > 100 µM
10 |  |  | N[C@H](Cc1cccc(-c2cccc(C(=O)O)c2)c1)C(=O)O | inactive | inactive | > 1000 µM | inactive | 
11 |  |  | CC(C)(C)c1onc(OCP(=O)(O)O)c1C[C@H](N)C(=O)O | inactive | inactive | 2.9 µM | inactive | 16 µM
12 |  |  | NC(Cc1cccc(-c2cccc(C(=O)O)c2)c1)C(=O)O (racemic) | inactive | inactive | 7.9 µM | inactive | > 100 µM
13 |  |  | N[C@@H](Cc1cccc(-c2cccc(C(=O)O)c2)c1)C(=O)O | inactive | inactive | 4.08 µM | inactive | 
14 |  |  | NC(Cc1cc(Cl)c(Cl)c(-c2ccc(O)cc2)c1)C(=O)O (racemic) | inactive | inactive | > 100 µM | inactive | 33 µM
15 |  |  | NC(Cc1cc(Cl)c(Cl)c(-c2cccc(-c3nnn[nH]3)c2)c1)C(=O)O (racemic) | inactive | inactive | ≥ 100 µM | inactive | > 100 µM
16 |  |  | NC(Cc1cc(Cl)c(Cl)c(-c2cccc(O)c2)c1)C(=O)O (racemic) | inactive | inactive | > 100 µM | inactive | 4.6 µM
17 |  |  | NC(Cc1cccc(-c2ccc(CC(=O)O)cc2)c1)C(=O)O (stereo not drawn) | inactive | inactive | > 100 µM | inactive | > 100 µM
18 |  |  | NC(Cc1cc(Cl)c(Cl)c(-c2ccc(C(=O)O)s2)c1)C(=O)O (racemic) | inactive | inactive | ≥ 100 µM | inactive | 61 µM
19 |  |  | NC(Cc1cc(Cl)c(Cl)c(-c2cccc([N+](=O)[O-])c2)c1)C(=O)O (racemic) | inactive | inactive | > 100 µM | inactive | > 100 µM
20 |  |  | NC(Cc1cc(Cl)c(Cl)c(-c2ccc(-c3nnn[nH]3)cc2)c1)C(=O)O (racemic) | inactive | inactive | > 100 µM | inactive | > 100 µM
21 |  |  | NC(Cc1cc(Cl)c(Cl)c(-c2ccc(C(=O)O)cc2)c1)C(=O)O (racemic) | inactive | inactive | > 100 µM | inactive | 42 µM
22 |  |  | NC(Cc1cccc(Cc2cccc(C(=O)O)c2)c1)C(=O)O (racemic) | inactive | inactive | 50 µM | inactive | > 100 µM
23 |  |  | NC(Cc1cccc(-c2ccccc2C(=O)O)c1)C(=O)O (racemic) | inactive | inactive | > 100 µM | inactive | > 100 µM
24 |  |  | NC(Cc1cc(Cl)c(Cl)c(-c2ccccc2O)c1)C(=O)O (racemic) | inactive | inactive | > 100 µM | inactive | 85 µM
